Experimental data from different studies.
Each line is one published result; the experiments were not run side by side.
Target: Calcium/calmodulin-dependent protein kinase type 1B (PNCK, Homo sapiens, UniProt Q6P2M8)

Structure (SMILES) | read-out | technique | tested at | remaining binding
N#CC1(c2ccccn2)CCN(Cc2cc(C(=O)N3CCCC3)c(=O)n3ccccc23)CC1 | cell-free assay | competition with immobilised ligand | 1 µM | 90%
O=C(NCCCN1CCOCC1)c1ccc(Nc2ncc(Cl)c(-c3ccc(Cl)s3)n2)cc1 | binding | competition with immobilised ligand | 1 µM | 82%
COc1cnc(Nc2cccc(S(N)(=O)=O)c2)nc1N1CCN(c2ccccc2)C(=O)C1 | binding | competition with immobilised ligand | 1 µM | 83%
c1cncc(-c2cccc(Nc3nccc(NC4CCCCC4)n3)c2)c1 | binding | competition with immobilised ligand | 10 µM | 53%
CN(C)c1nccc(-c2cnn3ncccc23)n1 | binding | – | 1 µM | 29%
O=C(Nc1cnc(Oc2ccc(F)cc2)nc1)N1CCc2ncccc2[C@@H]1c1ccc(F)cc1 | cell-free assay | competition with immobilised ligand | 1 µM | 100%
COc1ccnn2ncc(-c3ccnc(N(C)C)n3)c12 | binding | – | 1 µM | 100%
COc1ncc2cc3ccccc3nc2c1C#N | cell-free assay | competition with immobilised ligand | 5 µM | 95%
O=C(c1ccc(Nc2nccc(-c3cc4ccccc4s3)n2)cc1)N1CCC(N2CCCC2)CC1 | binding | competition with immobilised ligand | 1 µM | 47%
FC(F)(F)Oc1cccc(-c2cnc3ccc(-c4ccncc4)nn23)c1 | cell-free assay | competition with immobilised ligand | 5 µM | 100%
N[C@H]1CCN(c2nccc(-c3cnn4ncccc34)n2)C1 | binding | – | 1 µM | 84%
O=c1nc(-c2ccccn2)sc2ccccc12 | cell-free assay | competition with immobilised ligand | 1 µM | 56%
F[C@@H]1CCN(c2nccc(-c3cnn4ncccc34)n2)C1 | binding | – | 1 µM | 100%
O=C(NCCCN1CCOCC1)c1ccc(Nc2nccc(-c3cc4ccccc4s3)n2)cc1 | binding | competition with immobilised ligand | 1 µM | 61%
CC1=C(C#N)C(c2ccc3c(c2)c(NC(=O)c2ccccc2C)nn3C)C(C#N)=C(C)N1 | cell-free assay | competition with immobilised ligand | 1 µM | 85%
O=C(Nc1c[nH]nc1C(=O)NC1CCNCC1)c1cc(F)cc(F)c1 | binding | competition with immobilised ligand | 1 µM | 100%
CC1CCCN1c1nccc(-c2cnn3ncccc23)n1 (stereo not drawn) | binding | – | 1 µM | 82%
CC1=C(C#N)[C@@H](c2ccc3[nH]nc(C)c3c2)C(C#N)=C(c2ccc(Cl)cc2)N1 | cell-free assay | competition with immobilised ligand | 1 µM | 98.5%
